Measurements: ChEMBL document CHEMBL3091432, “(S)-4-Trimethylsilyl-3-butyn-2-ol as an auxiliary for stereocontrolled synthesis of salinosporamide analogs with modifications at positions C2 and C5” (Bioorg Med Chem Lett, 2013)
Activity calls are given as the source filed them. The calls are words filed in the database; no cut-off is given here.

Assays:
[1] = target: T1, Proteasome Macropain subunit MB1 (Homo sapiens, UniProt P28074); experiment: Inhibition of chymotrypsin like activity of human 20S proteasome after 1 hr by luminescence assay
T1 sequence (P28074 whole entry): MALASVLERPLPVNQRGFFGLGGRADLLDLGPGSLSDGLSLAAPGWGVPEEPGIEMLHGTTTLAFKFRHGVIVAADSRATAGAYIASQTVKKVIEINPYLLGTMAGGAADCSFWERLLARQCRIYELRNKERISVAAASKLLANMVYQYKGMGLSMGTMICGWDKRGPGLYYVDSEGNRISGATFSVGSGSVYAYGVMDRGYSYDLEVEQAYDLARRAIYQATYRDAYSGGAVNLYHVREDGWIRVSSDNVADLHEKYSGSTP

[2] = target: T2, Proteasome Macropain subunit MB1 (Homo sapiens) (UniProt P28074); experiment: Inhibition of human 20S proteasome beta 5 subunit assessed as cyclized acylated protein adduct formation after <20 mins by ESI-TOF analysis
T2 sequence (whole entry): T1 sequence (P28074 whole entry)
Outline: (§1)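 Purified human 20S proteasome (1.4 μM) incubated at 23 °C with a 10-fold molar excess of inhibitor in pH 7.5 buffer (10 mM Tris/HCl, 1 mM EDTA, 1 mM DTT, <1% DMSO) for varying times. Reactions stopped by denaturing quench, desalted on C4 tips, eluted with 70:30:0.1 acetonitrile–water–formic acid, then analysed by mass spectrometry to follow each step of subunit modification.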

[3] = target: T2, Proteasome Macropain subunit MB1 (Homo sapiens); experiment: Inhibition of human 20S proteasome beta 5 subunit assessed as cyclized acylated protein adduct formation after <20 mins by FT-MS analysis; outline: as §1
[4] = target: T2, Proteasome Macropain subunit MB1 (Homo sapiens); experiment: Inhibition of human 20S proteasome beta 5 subunit assessed as non-cyclized product formation after 5 to 10 mins by ESI-TOF analysis; outline: as §1
[5] = target: T2, Proteasome Macropain subunit MB1 (Homo sapiens); experiment: Inhibition of human 20S proteasome beta 5 subunit assessed as non-cyclized product formation after 5 to 10 mins by FT-MS analysis; outline: as §1
[6] = target: T1, Proteasome Macropain subunit MB1; experiment: Inhibition of chymotrypsin like activity of 20S proteasome in HEK293 cells after 24 hrs by microscopic analysis; format: cell-based
Outline: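 Image-based screen in a stably transfected HEK cell line expressing a GFP-tagged proteasomal substrate. Proteasomal inhibition is read out by cellular fluorescence.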

[7] = target: T2, Proteasome Macropain subunit MB1 (Homo sapiens); experiment: Inhibition of human 20S proteasome beta 5 subunit assessed as hydrolysis of non-cyclized product after 48 hrs by ESI-TOF analysis; outline: as §1
[8] = target: T2, Proteasome Macropain subunit MB1 (Homo sapiens); experiment: Inhibition of human 20S proteasome beta 5 subunit assessed as hydrolysis of non-cyclized product after 48 hrs by FT-MS analysis; outline: as §1
[9] = target: T2, Proteasome Macropain subunit MB1 (Homo sapiens); experiment: Inhibition of human 20S proteasome beta 5 subunit assessed as cyclized acylated protein adduct formation after 48 hrs by ESI-TOF analysis; outline: as §1
[10] = target: T2, Proteasome Macropain subunit MB1 (Homo sapiens); experiment: Inhibition of human 20S proteasome beta 5 subunit assessed as cyclized acylated protein adduct formation after 48 hrs by FT-MS analysis; outline: as §1

COC(=O)C[C@H]1C(=O)N[C@@]2([C@@H](O)C3CCCCC3)C(=O)O[C@@]12C
IC50 [1]: 500 nM

C[C@@]12OC(=O)[C@]1([C@@H](O)C1CCCCC1)NC(=O)[C@@H]2CC=O
IC50 [1]: 330 nM

C[C@@]12OC(=O)[C@]1([C@@H](O)C1CCCCC1)NC(=O)[C@@H]2CCCl
inhibition [2]: Active | inhibition [3]: Active | inhibition [4]: Active | inhibition [5]: Active | EC50 [6]: 10 nM | IC50 [1]: 23 nM

C[C@@]12OC(=O)[C@]1([C@@H](O)C1CCCCC1)NC(=O)[C@@H]2CCCCl
inhibition [7]: inactive | inhibition [8]: inactive | inhibition [9]: inactive | inhibition [4]: Active | inhibition [5]: Active | EC50 [6]: 90 nM | IC50 [1]: 50 nM | inhibition [10]: inactive

C[C@@]12OC(=O)[C@]1([C@@H](O)[C@@H]1C=CCCC1)NC(=O)[C@@H]2CCCl [MARIZOMIB]
inhibition [2]: Active | inhibition [3]: Active | inhibition [4]: Active | inhibition [5]: Active | IC50 [1]: 22 nM

C[C@@]12OC(=O)[C@]1([C@@H](O)C1CC1)NC(=O)[C@@H]2CCCl
EC50 [6]: 360 nM | IC50 [1]: 28 nM

C[C@@]12OC(=O)[C@]1([C@@H](O)Cc1ccccc1)NC(=O)[C@@H]2CCCl
EC50 [6]: 332 nM | IC50 [1]: 500 nM
